ChEMBL document CHEMBL1124472, “Renal vasodilators. The role of the 4-substituent in isoquinolin-3-ol cardiovascular agents: 4-ureido derivatives of isoquinolin-3-ol with selective renal vasodilator properties” (1989)

Assays:
Conditions in all cases: route intravenous
Canis familiaris [1] = assay: Percent change in renal vascular resistant e by 1.2 mg/kg of compound administered intravenously in dog; format: functional, Canis lupus familiaris
Outline: (§1)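 Adult dogs anesthetized with pentobarbital (45 mg/kg ip), instrumented for electromagnetic renal artery flow; femoral artery cannulated for blood pressure, cardiotachometer for heart rate; iv via femoral vein. Cumulative infusion at rising rates, 5 min each (0.2+1.0 mg/kg for 1.2; 0.2+1.0+5.0 mg/kg for 6.2), in 0.9% saline ± acid/base; ≥2 dogs; maximal % change from predrug over ≥30 min; RVR = MAP/RBF.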

Canis familiaris [2] = assay: (§2) Percent change in renal blood flow by 1.2 mg/kg of compound administered intravenously in dog; format: functional, Canis lupus familiaris, Kidney; outline: as §1
Canis familiaris [3] = assay: Percent change in heart rate by 1.2 mg/kg of compound administered intravenously in dog; format: functional, Canis lupus familiaris; outline: as §1
Canis familiaris [4] = assay: Percent change in mean arterial blood pressure by 1.2 mg/kg of compound administered intravenously in dog; format: functional, Canis lupus familiaris; outline: as §1
Canis familiaris [5] = assay: Percent change in mean arterial blood pressure by 6.2 mg/kg of compound administered intravenously in dog; format: functional, Canis lupus familiaris; outline: as §1
Canis familiaris [6] = assay: Percent change in renal blood flow by 6.2 mg/kg of compound administered intravenously in dog; format: functional, Canis lupus familiaris; outline: as §1
Canis familiaris [7] = assay: Percent change in heart rate by 6.2 mg/kg of compound administered intravenously in dog; format: functional, Canis lupus familiaris; outline: as §1
Canis familiaris [8] = assay: Percent change in renal vascular resistant e by 6.2 mg/kg of compound administered intravenously in dog; format: functional, Canis lupus familiaris; outline: as §1
Canis familiaris [9] = assay: Percent increase in myocardial contractile force by 8.75 mg/kg of compound administered intravenously in dog; format: functional, Canis lupus familiaris, Myocardium
Outline: (§3)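 Adult mongrel dogs, pentobarbital 45 mg/kg ip, artificially respired; right thoracotomy, Walton Brodie strain gauge on right ventricle at 100 g baseline tension. Only dogs giving >100% contractile-force rise to dopamine (10-15 μg/kg per min × 3 min) were used. Compound in 10-15% dimethylformamide, total dose infused iv into femoral vein; % change in contractile force.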

Canis familiaris [10] = assay: Percent increase in myocardial contractile force by 0.025 mg/kg of compound administered intravenously in dog; format: functional, Canis lupus familiaris, Myocardium; outline: as §3
Canis familiaris [11] = assay: Percent increase in myocardial contractile force by 1.75 mg/kg of compound administered intravenously in dog; format: functional, Canis lupus familiaris, Myocardium; outline: as §3
Canis familiaris [12] = assay: as §2; format: functional, Canis lupus familiaris; outline: as §1
Canis familiaris [13] = assay: Percent increase in myocardial contractile force by 1.88 mg/kg of compound administered intravenously in dog; format: functional, Canis lupus familiaris, Myocardium; outline: as §3

| Compound | Change (Canis familiaris [1]) [%] | Change (Canis familiaris [2]) [%] | Change (Canis familiaris [3]) [%] | Change (Canis familiaris [4]) [%] | Change (Canis familiaris [5]) [%] | Change (Canis familiaris [6]) [%] | Change (Canis familiaris [7]) [%] | Change (Canis familiaris [8]) [%] | further results |
| --- | --- | --- | --- | --- | --- | --- | --- | --- | --- |
| C=CCNC(=O)Nc1c(O)nc(C)c2cc(OC)c(OC)cc12 | -44 | 97 | -3 | 8 |  |  |  |  |  |
| CCCCNC(=O)Nc1c(O)nc(C)c2cc(O)c(O)cc12 | 2 | -2 | 2 | -1 |  |  |  |  |  |
| COc1cc2cnc(O)c(NC(C)=O)c2cc1OC |  |  |  |  | 14 | 30 | -8 | -12 |  |
| CCCCC(=O)Nc1c(O)nc(C)c2cc(OC)c(OC)cc12 |  |  |  |  | 3 | -9 | 6 | 13 |  |
| CCNC(=O)Nc1c(O)nc(C)c2cc(OC)c(OC)cc12 | -22 | 28 | 0 | 0 |  |  |  |  |  |
| COc1cc2c(C)nc(O)c(NC(=O)Nc3ccc(C(=O)O)cc3)c2cc1OC | -28 | 40 | -12 | -1 |  |  |  |  |  |
| COc1cc2c(C)nc(O)c(NC(=O)Nc3ccccc3)c2cc1OC | 35 | -23 | -13 | 0 |  |  |  |  |  |
| COc1cc2c(C)nc(O)c(NC(=O)NC(C)(C)C)c2cc1OC |  |  |  |  | 1 | 10 | -4 | -8 |  |
| CCCCNC(=O)Nc1c(O)nc(C)c2cc(OC)ccc12 | 16 | -12 | -6 | 3 |  |  |  |  |  |
| C=CCOC(=O)Nc1c(O)nc(C)c2cc(OC)c(OC)cc12 |  |  |  |  | -9 | 2 | -2 | -11 |  |
| COc1cc2c(C)nc(O)c(NC(=O)C(C)C)c2cc1OC |  |  |  |  | -2 | -5 | -1 | -4 |  |
| COc1cc2c(C)nc(O)c(NC(=O)Nc3ccc(C(F)(F)F)cc3)c2cc1OC |  |  |  |  | 4 | 49 | 10 | -29 |  |
| COc1cc2c(C)nc(O)c(NC(=O)Nc3ccc([N+](=O)[O-])cc3)c2cc1OC | -2 | 3 | -1 | 1 |  |  |  |  |  |
| C=CCNC(=O)Nc1c(O)nc(C)c2cc(OCC)c(OC)cc12 | -22 | 28 | 29 | -2 |  |  |  |  |  |
| COc1cccc(NC(=O)Nc2c(O)nc(C)c3cc(OC)c(OC)cc23)c1 |  |  |  |  | -1 | 59 | -2 | -36 |  |
| COc1cc2c(C)nc(O)c(NC(C)=O)c2cc1OC |  |  |  |  | 6 | 39 | 14 | -24 | Increase (Canis familiaris [9]): 47% |
| COc1cc2c(C)nc(O)c(NC(=O)Nc3cccc(C(F)(F)F)c3)c2cc1OC |  |  |  |  | 2 | 23 | -10 | -16 |  |

| Compound | Change (Canis familiaris [1]) [%] | Change (Canis familiaris [2]) [%] | Change (Canis familiaris [3]) [%] | Change (Canis familiaris [4]) [%] | Change (Canis familiaris [5]) [%] | Change (Canis familiaris [6]) [%] | Change (Canis familiaris [7]) [%] | Change (Canis familiaris [8]) [%] | further results |
| --- | --- | --- | --- | --- | --- | --- | --- | --- | --- |
| CCc1c(O)nc(C)c2cc(OC)c(OC)cc12 |  |  |  |  |  |  |  |  | Increase (Canis familiaris [10]): 143% |
| COc1cc2cc(O)nc(C)c2cc1OC |  |  |  |  |  |  |  |  | Increase (Canis familiaris [11]): 100% |
| COc1ccc(NC(=O)Nc2c(O)nc(C)c3c(OC)c(OC)c(OC)cc23)cc1 |  |  |  |  | -4 | 14 | 7 | -15 |  |
| CNC(=O)Nc1c(O)nc(C)c2cc(OC)c(OC)cc12 | -5 | 4 | 3 | 4 |  |  |  |  |  |
| COc1ccc(NC(=O)Nc2c(O)nc(C)c3cc(OC)c(OC)cc23)cc1 |  |  |  |  | 12 | 68 | 2 | -32 |  |
| CCCCOC(=O)Nc1c(O)nc(C)c2cc(OC)c(OC)cc12 |  |  |  |  | -3 | -23 | -6 | 29 |  |
| COc1cc2c(C)nc(O)c(NC(=O)NC3CCCCC3)c2cc1OC | -4 | 7 | 0 | 0 |  |  |  |  |  |
| CCOc1cc2c(C)nc(O)c(NC(=O)Nc3ccc(OC)cc3)c2cc1OC |  |  |  |  | 6 | -8 | 10 | 15 |  |
| CCCCCC(=O)Nc1c(O)nc(C)c2cc(OC)c(OC)cc12 |  |  |  |  | 0 | -27 | -9 | 40 |  |
| COc1cc2c(C)nc(O)c(NC(=O)NC(C)C)c2cc1OC | -10 | 11 | 3 | -9 |  |  |  |  |  |
| CCCCNC(=O)Nc1c(O)nc(C)c2cc(OC)c(OC)cc12 | -27 | 36 | 6 | -3 | 4 | 117 | -2 | -52 |  |
| COc1cccc(NC(=O)Nc2c(O)nc(C)c3cc(OC)ccc23)c1 | -4 | 17 | 5 | 2 |  |  |  |  |  |
| COc1cccc(NC(=O)Nc2c(O)nc(C)c3c(OC)c(OC)ccc23)c1 | -16 |  | -2 | -3 |  |  |  |  | Change (Canis familiaris [12]): 17% |
| COc1cc2c(C)nc(O)c(N)c2cc1OC |  | 23 |  |  | 6 |  | 4 | -13 | Increase (Canis familiaris [13]): 114% |
| CCOC(=O)c1ccc(NC(=O)Nc2c(O)nc(C)c3cc(OC)c(OC)cc23)cc1 | -4 | 2 | -1 | -2 |  |  |  |  |  |
| CCCNC(=O)Nc1c(O)nc(C)c2cc(OC)c(OC)cc12 | 0 | 5 | -7 | 1 |  |  |  |  |  |
